In general, CC50 refers to the concentration that lowers cell viability or growth by half. A lower CC50 goes with greater toxicity to the cells. By EC50 is commonly meant the concentration giving half of the maximal effect.

Data set [1] concerns Human immunodeficiency virus 1. Nature of the data set: Inhibition of HIV1 viral replication infected in human PBMC cells assessed as viral p24Ag concentration after 7 days postinfection by ELISA relative to untreated control. The class given is functional. In short, it runs like this: (§1)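 HIV-1 Ba-L (R5-tropic, subtype B) grown in PHA-activated donor PBMCs. PBMCs stimulated 2–3 days with 5 μg/mL PHA, then kept with 5 U/mL IL-2. Cells plated at 2 × 10⁵/well in triplicate with a range of compound concentrations. After 7 days at 37 °C, 5% CO₂, supernatant p24 measured by capture ELISA. EC₅₀ derived against untreated infected cells.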

Data set [2] is described as follows: Cytotoxicity against human PBMC by XTT assay. The class given is cell-based. The settings on record: PBMC (peripheral blood mononuclear cells). The method in brief:
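PBMCs held in RPMI 1640 with 10% heat-inactivated FBS, penicillin, streptomycin, 2 mM glutamine and 10 mM HEPES. Activated with 5 µg/mL PHA for 2–3 days, then kept with 5 U/mL IL-2. Cells exposed to a range of concentrations. Viability read by XTT, OD 450 nm 2 h after addition. CC50 is the concentration giving 50% viability loss versus untreated controls.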
Background: Tetrazolium dyes change colour on reduction, which living cells bring about.

The test system of data set [3] is Human immunodeficiency virus 1. Nature of the data set: Inhibition of HIV1 viral replication infected in human PBMC cells assessed as viral p24Ag concentration after 7 days postinfection by ELISA. Format: functional, organism-based. The settings on record: Human immunodeficiency virus 1, PBMC, 168 h. In short, it runs like this: as §1
A general note: In an ELISA, binding on a coated surface is turned into a signal by an enzyme label.

A short description of data set [4]: Selectivity index, ratio of CC50 for human PBMC cells to EC50 for HIV1. Format: toxicity, cell-based. To be noted: read-out: Ratio CC50/EC50. The method in brief:
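Ratio of PBMC CC50 to anti-HIV-1 EC50. Both were measured in PHA-activated, IL-2-maintained PBMCs. For EC50, cells were infected with Ba-L isolate (R5-tropic, subtype B), plated at 2 × 10⁵ cells/well in triplicate and treated with various concentrations for 7 days at 37 °C, 5% CO2. Supernatant p24 was measured by capture ELISA against untreated infected cells. CC50 came from XTT viability.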

For `NNC(=O)c1cn(COCCO)c2ccc(F)cc2c1=O`, in data set [1], the “inhibition (INH)” value was 96%. This molecule also gave a CC50 in data set [2] of 909 µM. The EC50 in data set [3] came to 3.3 µM. The selectivity ratio in data set [4] is 275.
Taken in the same sequence, the figures for `NNC(=O)c1cn(COCCO)c2ccc(Cl)cc2c1=O` were 99%, 2400 µM, 2.5 µM and 960.
For `O=C(NCc1ccccc1)c1cn(COCCO)c2ccc(F)cc2c1=O`, in that order: 90%, 2800 µM, 2.8 µM and 1000.
For `CCOC(=O)c1cn(COCCO)c2ccc(Cl)cc2c1=O`, in that order: 45%, 1800 µM, 50 µM and 36.
For the molecule `NNC(=O)c1c[nH]c2ccc(Cl)cc2c1=O`, the “inhibition (INH)” value in data set [1] is given as 29%. In addition, in data set [2], the CC50 was found to be 1230 µM. The EC50 in data set [3] stood at 86 µM. The selectivity ratio in data set [4] came to 14.
Taken in the same sequence, the figures for `CCOC(=O)c1cn(COCCO)c2ccc(F)cc2c1=O` were 30%, 1500 µM, 83.3 µM and 18.
For `CCOC(=O)c1cn(Cc2ccccc2)c2ccc(Cl)cc2c1=O`, in that order: 24%, 1840 µM, 104 µM and 18.
For `CCOC(=O)c1c[nH]c2ccc(Cl)cc2c1=O`, in that order: 58%, 1660 µM, 43 µM and 39.
As for `O=C(O)c1cn(Cc2ccccc2)c2ccc(Cl)cc2c1=O`, in data set [1], the “inhibition (INH)” value turned out to be 29%. The molecule also displayed a cytotoxic concentration (CC50) in data set [2] of 1890 µM. In data set [3], the EC50 stood at 86 µM. Further, the selectivity ratio in data set [4] is 22.
For `O=C(NCc1ccccc1)c1c[nH]c2ccc(Cl)cc2c1=O`, in that order: 47%, 1400 µM, 53 µM and 26.
For the molecule `Cc1cn([C@H]2C[C@H](N=[N+]=[N-])[C@@H](CO)O2)c(=O)[nH]c1=O` [ZIDOVUDINE], the “inhibition (INH)” value in data set [1] is 94%. This molecule registered a CC50 in data set [2] of 126 µM. Besides, the EC50 in data set [3] was 0.05 µM. The selectivity ratio in data set [4] was found to be 2520.
Taken in the same sequence, the figures for `O=C(NCc1ccccc1)c1cn(COCCO)c2ccc(Cl)cc2c1=O` were 98%, 3200 µM, 4.5 µM and 711.
For `O=C(O)c1cn([C@@H]2O[C@H](CO)[C@@H](O)[C@H]2O)c2ccc(Cl)cc2c1=O`, in that order: 99%, 1700 µM, 1.5 µM and 1130.

The values above are taken from ChEMBL document CHEMBL1152418, “Synthesis, antiviral activity and molecular modeling of oxoquinoline derivatives” (Bioorg Med Chem, 2009).
